Reference: ChEMBL document CHEMBL3102840, “Synthesis and anti-proliferative activity of aromatic substituted 5-((1-benzyl-1H-indol-3-yl)methylene)-1,3-dimethylpyrimidine-2,4,6(1H,3H,5H)-trione analogs against human tumor cell lines” (2014)

Assays:
Assay type in all cases: functional
MDA-MB-468 [1] = assay: Cytotoxicity against human MDA-MB-468 cells assessed as growth inhibition at 10 uM after 48 hrs by SRB assay; conditions: MDA-MB-468, 48 h, read-out: GI
Summary of the method: (§1)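 Single-dose screen at 10µM across the sixty-cell-line panel. Percentage growth is derived from SRB-stain OD taken just before compound exposure, after 48 hrs exposure, and in vehicle-treated controls. Negative values indicate cytotoxicity.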

TK-10 [2] = assay: Cytotoxicity against human TK10 cells assessed as growth inhibition at 10 uM after 48 hrs by SRB assay; conditions: TK-10, 48 h, read-out: GI; summary of the method: as §1
A498 [3] = assay: Cytotoxicity against human A498 cells assessed as growth inhibition at 10 uM after 48 hrs by SRB assay; conditions: A498, 48 h, read-out: GI; summary of the method: as §1
[4] = Cytotoxicity against human OVCAR5 cells assessed as growth inhibition at 10 uM after 48 hrs by SRB assay; conditions: OVCAR-5, 48 h, read-out: GI; summary of the method: as §1
NCI-H226 [5] = assay: Cytotoxicity against human NCI-H226 cells assessed as growth inhibition at 10 uM after 48 hrs by SRB assay; conditions: NCI-H226, 48 h, read-out: GI; summary of the method: as §1
MDA-MB-468 [6] = assay: Cytotoxicity against human MDA-MB-468 cells after 48 hrs by SRB assay; conditions: MDA-MB-468, 48 h
Summary of the method: (§2)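 Five-dose run from the sixty-line panel, at 10−4, 10−5, 10−6, 10−7 and 10−8 M. SRB-stain OD is read just before compound addition, after 48 hrs of exposure, and in vehicle controls, giving percentage growth; negative growth indicates cytotoxicity. GI50 is the concentration giving 50% reduction in net protein increase versus control cells. LC50 is the concentration lethal to 50% of cells.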

BT-549 = assay: Cytotoxicity against human BT549 cells after 48 hrs by SRB assay; conditions: BT-549, 48 h; summary of the method: as §2
T47D = assay: Cytotoxicity against human T47D cells after 48 hrs by SRB assay; summary of the method: as §2
MDA-MB-231 = assay: Cytotoxicity against human MDA-MB-231 cells after 48 hrs by SRB assay; conditions: MDA-MB-231, 48 h; summary of the method: as §2
MCF7 = assay: Cytotoxicity against human MCF7 cells after 48 hrs by SRB assay; conditions: MCF7, 48 h; summary of the method: as §2
SN12C = assay: Cytotoxicity against human SN12C cells after 48 hrs by SRB assay; summary of the method: as §2
TK-10 [7] = assay: Cytotoxicity against human TK10 cells after 48 hrs by SRB assay; conditions: TK-10, 48 h; summary of the method: as §2
A498 [8] = assay: Cytotoxicity against human A498 cells after 48 hrs by SRB assay; conditions: A498, 48 h; summary of the method: as §2
RXF 393 = assay: Cytotoxicity against human RXF393 cells after 48 hrs by SRB assay; conditions: RXF 393, 48 h; summary of the method: as §2
SK-OV-3 = assay: Cytotoxicity against human SKOV3 cells after 48 hrs by SRB assay; conditions: SK-OV-3, 48 h; summary of the method: as §2
786-0 = assay: Cytotoxicity against human 786-0 cells after 48 hrs by SRB assay; conditions: 786-0, 48 h; summary of the method: as §2
[9] = Cytotoxicity against human NCI-ADR-RES cells after 48 hrs by SRB assay; summary of the method: as §2
OVCAR-8 = assay: Cytotoxicity against human OVCAR8 cells after 48 hrs by SRB assay; conditions: OVCAR-8, 48 h; summary of the method: as §2
[10] = Cytotoxicity against human OVCAR5 cells after 48 hrs by SRB assay; conditions: OVCAR-5, 48 h; summary of the method: as §2
IGROV-1 = assay: Cytotoxicity against human IGROV1 cells after 48 hrs by SRB assay; conditions: IGROV-1, 48 h; summary of the method: as §2
UACC-62 = assay: Cytotoxicity against human UACC62 cells after 48 hrs by SRB assay; conditions: UACC-62, 48 h; summary of the method: as §2
[11] = Cytotoxicity against human UACC257 cells after 48 hrs by SRB assay; conditions: UACC-257, 48 h; summary of the method: as §2
SK-MEL-2 = assay: Cytotoxicity against human SK-MEL-2 cells after 48 hrs by SRB assay; conditions: SK-MEL-2, 48 h; summary of the method: as §2
SK-MEL-5 = assay: Cytotoxicity against human SK-MEL-5 cells after 48 hrs by SRB assay; conditions: SK-MEL-5, 48 h; summary of the method: as §2
MDA-MB-435 = assay: Cytotoxicity against human MDA-MB-435 cells after 48 hrs by SRB assay; conditions: MDA-MB-435, 48 h; summary of the method: as §2
LOX IMVI = assay: Cytotoxicity against human LOXIMVI cells after 48 hrs by SRB assay; summary of the method: as §2
SNB-19 = assay: Cytotoxicity against human SNB19 cells after 48 hrs by SRB assay; conditions: SNB-19, 48 h; summary of the method: as §2
SF-295 = assay: Cytotoxicity against human SF295 cells after 48 hrs by SRB assay; conditions: SF-295, 48 h; summary of the method: as §2
SW-620 = assay: Cytotoxicity against human SW620 cells after 48 hrs by SRB assay; conditions: SW-620, 48 h; summary of the method: as §2
HCT-116 = assay: Cytotoxicity against human HCT116 cells after 48 hrs by SRB assay; conditions: HCT-116, 48 h; summary of the method: as §2
COLO 205 = assay: Cytotoxicity against human COLO205 cells after 48 hrs by SRB assay; conditions: COLO 205, 48 h; summary of the method: as §2
NCI-H460 = assay: Cytotoxicity against human NCI-H460 cells after 48 hrs by SRB assay; conditions: NCI-H460, 48 h; summary of the method: as §2
NCI-H23 = assay: Cytotoxicity against human NCI-H23 cells after 48 hrs by SRB assay; conditions: NCI-H23, 48 h; summary of the method: as §2
NCI-H226 [12] = assay: Cytotoxicity against human NCI-H226 cells after 48 hrs by SRB assay; conditions: NCI-H226, 48 h; summary of the method: as §2
HOP-62 = assay: Cytotoxicity against human HOP62 cells after 48 hrs by SRB assay; conditions: HOP-62, 48 h; summary of the method: as §2
K562 = assay: Cytotoxicity against human K562 cells after 48 hrs by SRB assay; conditions: K562, 48 h, read-out: LC50 (the source's name); summary of the method: as §2
SR = assay: Cytotoxicity against human SR cells after 48 hrs by SRB assay; summary of the method: as §2
[13] = read-out: LC50 (the source's name)

`COC(=O)c1ccc(Cn2cc(C=C3C(=O)N(C)C(=O)N(C)C3=O)c3cc(C(=O)OC)ccc32)cc1` gave an inhibition of growth at 10 µM (MDA-MB-468 [1]) of 99%, an inhibition of growth at 10 µM (TK-10 [2]) of 113% and an inhibition of growth at 10 µM (A498 [3]) of 105%. The inhibition of growth at 10 µM [4] was 98% and the inhibition of growth at 10 µM (NCI-H226 [5]) was 88%.

Compound `CN1C(=O)C(=Cc2cn(Cc3ccc(F)cc3)c3ccccc23)C(=O)N(C)C1=O` has a GI50 (MDA-MB-468 [6]) of 0.03 µM, an LC50 (MDA-MB-468 [6]) of 0.5 µM and a GI50 (BT-549) of 24.1 µM. For the same compound, the CC50 (BT-549; [13]) was > 100 µM, the GI50 (T47D) was 5.38 µM and the LC50 (T47D) was > 100 µM. The GI50 (MDA-MB-231) was 23.6 µM, the CC50 (MDA-MB-231; [13]) was > 100 µM and the GI50 (MCF7) was > 100 µM. The LC50 (MCF7) was > 100 µM, the GI50 (SN12C) was > 100 µM and the CC50 (SN12C; [13]) was > 100 µM. For the same compound, the GI50 (TK-10 [7]) was 0.59 µM, the CC50 (TK-10 [7]; [13]) was > 100 µM and the GI50 (A498 [8]) was 0.07 µM. The LC50 (A498 [8]) was 0.67 µM, the GI50 (RXF 393) was 14.9 µM and the LC50 (lethal concentration, 50%) (RXF 393) was > 100 µM. For the same compound, the GI50 (SK-OV-3) was 15.3 µM, the LC50 (SK-OV-3) was > 100 µM and the GI50 (786-0) was 22.7 µM. For the same compound, the LC50 (786-0) was > 100 µM, the GI50 [9] was > 100 µM and the CC50 [9, 13] was > 100 µM. The GI50 (OVCAR-8) was > 100 µM, the CC50 (OVCAR-8; [13]) was > 100 µM and the GI50 [10] was 0.11 µM. The CC50 [10, 13] was > 100 µM, the GI50 (IGROV-1) was 4.33 µM and the CC50 (IGROV-1; [13]) was > 100 µM. The GI50 (UACC-62) was 2.89 µM, the LC50 (UACC-62) was > 100 µM and the GI50 [11] was 2.52 µM. For the same compound, the CC50 [11, 13] was > 100 µM, the GI50 (SK-MEL-2) was 6.35 µM and the GI50 (SK-MEL-5) was > 100 µM. The LC50 (SK-MEL-5) was > 100 µM, the GI50 (MDA-MB-435) was > 100 µM and the LC50 (MDA-MB-435) was > 100 µM. The GI50 (LOX IMVI) was > 100 µM, the CC50 (LOX IMVI; [13]) was > 100 µM and the GI50 (SNB-19) was 26.7 µM. For the same compound, the LC50 (SNB-19) was > 100 µM, the GI50 (SF-295) was 1.97 µM and the LC50 (SF-295) was > 100 µM. For the same compound, the GI50 (SW-620) was > 100 µM, the CC50 (SW-620; [13]) was > 100 µM and the GI50 (HCT-116) was 6.26 µM. For the same compound, the LC50 (HCT-116) was > 100 µM, the GI50 (COLO 205) was 1.44 µM and the CC50 (COLO 205; [13]) was > 100 µM. For the same compound, the GI50 (NCI-H460) was 0.37 µM, the CC50 (NCI-H460; [13]) was > 100 µM and the GI50 (NCI-H23) was 51.5 µM. The LC50 (NCI-H23) was > 100 µM, the GI50 (NCI-H226 [12]) was 2.56 µM and the CC50 (NCI-H226 [12]; [13]) was > 100 µM. The GI50 (HOP-62) was 7.7 µM, the CC50 (HOP-62; [13]) was > 100 µM and the CC50 (K562) was > 100 µM. For the same compound, the GI50 (SR) was > 100 µM, the LC50 (lethal concentration, 50%) (SR) was > 100 µM and the inhibition of growth at 10 µM (MDA-MB-468 [1]) was -71%. For the same compound, the inhibition of growth at 10 µM (TK-10 [2]) was -15%, the inhibition of growth at 10 µM (A498 [3]) was -85% and the inhibition of growth at 10 µM [4] was -33%. It also gave an inhibition of growth at 10 µM (NCI-H226 [5]) of -78%.

`CN1C(=O)C(=Cc2cn(Cc3ccc(C#N)cc3)c3ccccc23)C(=O)N(C)C1=O` gave an inhibition of growth at 10 µM (MDA-MB-468 [1]) of -71%, an inhibition of growth at 10 µM (TK-10 [2]) of 62% and an inhibition of growth at 10 µM (A498 [3]) of 68%. For the same compound, the inhibition of growth at 10 µM [4] was 6% and the inhibition of growth at 10 µM (NCI-H226 [5]) was -72%.

Compound `CN1C(=O)C(=Cc2cn(Cc3ccccc3Br)c3ccccc23)C(=O)N(C)C1=O` has an inhibition of growth at 10 µM (MDA-MB-468 [1]) of 56%, an inhibition of growth at 10 µM (TK-10 [2]) of 105% and an inhibition of growth at 10 µM (A498 [3]) of 74%. The inhibition of growth at 10 µM [4] was 75% and the inhibition of growth at 10 µM (NCI-H226 [5]) was -32%.
